Compound activity deposited in PubChem by several laboratories.
FLuc stim CS = firefly luciferase counter-screen for stimulation assays; P08659; ATPlite luciferase biochemical, luminescence, 10 min; 0 = ATP-free wells, 1 = DMSO control; activation factor at 10 µM; 200,000 tested, under 10 active; AID 1027;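 active = luciferase activation factor, scaled between plate controls, of at least 2 with compound at 10 µM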
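Assay system: Luciferase/luciferin detection reagent, cell-free biochemical luciferase assay / Also added: ATP substrate / Schedule: 10 min at ambient temperature / Measured by: luminescence measurement of luciferase light output / Benchmarks: low control with PBS replacing ATP, high control enzyme plus ATP without compound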
FLuc inhib CS = Photinus pyralis luciferase inhibition counter-screen; AID 1006; ATPLite firefly luciferase biochemical luminescence, 10 min; P08659; 200,000 compounds, 1.5% hits; inhibition, % at 10 µM;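 active = inhibition above about 50% when tested at 10 µM, limit read from the data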
TRAIL sens C8 = sensitizes caspase-8 expressing cells to TRAIL | NB7+C8 cells + TRAIL, ATPlite viability luminescence | inhibition (viability loss, TRAIL sensitization), % at 10 µM | 360,000 compounds, 1% hits;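 active = compounds causing at least 50% loss of cell viability in the single-dose screen, relative to plate controls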
NF-kB neuron act = NF-kB expression increase, human neuronal cells; NF-kB reporter expression; active compounds read high; 190,000 compounds, 1.6% hits; fold change at 12.5 µM; in the data active = fold change above about 3.3
PPC-1+TRAIL kill = kills PPC-1 cancer cells in the presence of TRAIL. 220,000 compounds, 0.41% hits. PPC-1 cells + TRAIL, ATPLite viability luminescence. cell killing (% activity), % at 4 µM or 5 µM;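 active = cell killing above 50% in the first pass at 4 µM, then a duplicate retest at 5 µM averaging 50% or more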;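 note: plate controls were cells with TRAIL plus DMSO for no effect and medium-only wells lacking cells for full effect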
APP 5'UTR act = APP 5'UTR luciferase reporter activation | SH-SY5Y APP 5'UTR luciferase reporter, luminescence; zero percent = DMSO vehicle wells | activation, % at 2 µM | 190,000 compounds, 1% hits | AID 1276;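 active = activation above a set limit, based on mean plus 3 SD of controls, cut at about 140% in these data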
Starred values were filed as active, the others as inactive. Shown are actives, neighbours in structure and some others; about 2.2% of the full set was active somewhere.

COc1ccc(C2C(C#N)=C(N)Oc3cc(N)ccc32)cc1 (stereo unspecified) was read as TRAIL sens C8 2.7.
`O=[N+]([O-])c1ccc(-[n+]2nc(-c3ccccc3)nn2-c2ccccc2)cc1` gave TRAIL sens C8 -2.3.
For O=C(N/N=C/C=C/c1ccccc1)c1cccs1 the results were FLuc stim CS 0.7, FLuc inhib CS 32.3, TRAIL sens C8 0.6, NF-kB neuron act 3.55*, PPC-1+TRAIL kill 24.0 and APP 5'UTR act 77.8.
For Cc1cc(C)c2sc(N(CCCN(C)C)C(=O)c3ccc(S(=O)(=O)N4CCc5ccccc5C4)cc3)nc2c1 the results were TRAIL sens C8 91.8*.
For CN(C)CCOc1cccc(Cl)c1 the results were FLuc stim CS 1.1, FLuc inhib CS -5.6, TRAIL sens C8 -9.8, NF-kB neuron act 1.16, PPC-1+TRAIL kill 10.3 and APP 5'UTR act -6.2.
Cc1cc(NC(=O)CSc2nc3ccccc3c(=O)n2C(C)c2ccccc2)no1 (stereo unspecified) was read as FLuc stim CS 1.1, FLuc inhib CS -6.3, TRAIL sens C8 14.8, NF-kB neuron act 3.63*, PPC-1+TRAIL kill 15.8 and APP 5'UTR act 22.2.
Cc1cc(O)c2c(c1O)C(=O)[C@]13C(=C2O)C(=O)[C@@H]2[C@@H](O)[C@H]1[C@@H]1[C@H](O)[C@H]3C(=O)C3=C(O)c4c(O)cc(C)c(O)c4C(=O)[C@]312 was read as TRAIL sens C8 48.1*.
